In ChEMBL document CHEMBL3616378 (J Med Chem, 2015):

Tests used:
[1] = molecular target: T1, Metabotropic glutamate receptor 2 (Homo sapiens, UniProt Q14416); experiment: Agonist activity at human recombinant mGlu2 receptor expressed in AV12 cells assessed as inhibition of forskolin-stimulated cAMP production after 20 min by fluorescence assay
[2] = molecular target: T1, Metabotropic glutamate receptor 2; experiment: Displacement of [3H]-459477 from human recombinant mGlu2 receptor expressed in AV12 cells after 90 mins by liquid scintillation counting; assay type: cell-based
[3] = molecular target: T2, Metabotropic glutamate receptor 3 (Homo sapiens, UniProt Q14832); experiment: Agonist activity at human recombinant mGlu3 receptor expressed in AV12 cells assessed as stimulation of Ca2+ mobilization after 1.5 hrs by FLIPR assay; assay type: functional, cell-based
T2 sequence (Q14832 whole entry): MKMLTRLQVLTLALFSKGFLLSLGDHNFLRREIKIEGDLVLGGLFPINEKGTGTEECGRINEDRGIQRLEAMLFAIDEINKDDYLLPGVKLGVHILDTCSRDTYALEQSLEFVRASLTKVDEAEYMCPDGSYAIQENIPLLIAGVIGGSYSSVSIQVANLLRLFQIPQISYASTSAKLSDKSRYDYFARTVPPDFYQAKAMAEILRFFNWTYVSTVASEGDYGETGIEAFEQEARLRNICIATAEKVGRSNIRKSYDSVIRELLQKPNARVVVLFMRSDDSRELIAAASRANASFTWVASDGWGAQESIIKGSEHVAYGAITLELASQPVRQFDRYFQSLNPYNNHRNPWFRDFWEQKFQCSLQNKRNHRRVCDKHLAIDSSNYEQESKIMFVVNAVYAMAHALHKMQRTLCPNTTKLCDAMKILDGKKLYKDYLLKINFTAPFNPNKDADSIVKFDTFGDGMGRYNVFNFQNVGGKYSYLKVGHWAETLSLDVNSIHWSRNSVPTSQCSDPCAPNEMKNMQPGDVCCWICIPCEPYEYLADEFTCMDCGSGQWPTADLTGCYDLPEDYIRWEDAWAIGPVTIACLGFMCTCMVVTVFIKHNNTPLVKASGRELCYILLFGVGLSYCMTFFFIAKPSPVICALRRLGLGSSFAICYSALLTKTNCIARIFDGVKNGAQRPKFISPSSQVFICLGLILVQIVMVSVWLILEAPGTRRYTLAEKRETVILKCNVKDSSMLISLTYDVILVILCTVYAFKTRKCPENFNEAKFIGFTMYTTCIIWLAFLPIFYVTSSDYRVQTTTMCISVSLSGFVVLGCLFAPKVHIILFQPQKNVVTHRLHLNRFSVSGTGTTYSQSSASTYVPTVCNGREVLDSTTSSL

[4] = molecular target: T2, Metabotropic glutamate receptor 3; experiment: Antagonist activity at human recombinant mGlu3 receptor expressed in AV12 cells assessed as reversal of DCG-4-inhibited, forskolin-stimulated cAMP production after 1 hr by fluorescence assay; assay type: functional, cell-based
[5] = molecular target: T2, Metabotropic glutamate receptor 3; experiment: Antagonist activity at human recombinant mGlu3 receptor expressed in AV12 cells assessed as inhibition of glutamate-stimulated Ca2+ mobilization after 1.5 hrs by FLIPR assay; assay type: functional, cell-based
[6] = molecular target: T2, Metabotropic glutamate receptor 3; experiment: Displacement of [3H]-459477 from human recombinant mGlu3 receptor expressed in AV12 cells after 90 mins by liquid scintillation counting; assay type: cell-based
[7] = molecular target: T2, Metabotropic glutamate receptor 3; experiment: Agonist activity at human recombinant mGlu3 receptor expressed in AV12 cells assessed as inhibition of forskolin-stimulated cAMP production after 1 hr by fluorescence assay; assay type: functional, cell-based
[8] = molecular target: T1, Metabotropic glutamate receptor 2; experiment: Agonist activity at human recombinant mGlu2 receptor expressed in AV12 cells assessed as stimulation of Ca2+ mobilization after 1 hr by FLIPR assay; assay type: functional, cell-based
[9] = molecular target: Metabotropic glutamate receptor 3 (Homo sapiens, UniProt Q14832, Q306L); experiment: Agonist activity at human recombinant mGlu3 receptor Q306L mutant expressed in AV12 cells assessed as stimulation of Ca2+ mobilization after 1 hr by FLIPR assay; assay type: functional, cell-based
Sequence of Metabotropic glutamate receptor 3 (Homo sapiens, UniProt Q14832, Q306L) (Q14832 23-879 Q306L limits assumed): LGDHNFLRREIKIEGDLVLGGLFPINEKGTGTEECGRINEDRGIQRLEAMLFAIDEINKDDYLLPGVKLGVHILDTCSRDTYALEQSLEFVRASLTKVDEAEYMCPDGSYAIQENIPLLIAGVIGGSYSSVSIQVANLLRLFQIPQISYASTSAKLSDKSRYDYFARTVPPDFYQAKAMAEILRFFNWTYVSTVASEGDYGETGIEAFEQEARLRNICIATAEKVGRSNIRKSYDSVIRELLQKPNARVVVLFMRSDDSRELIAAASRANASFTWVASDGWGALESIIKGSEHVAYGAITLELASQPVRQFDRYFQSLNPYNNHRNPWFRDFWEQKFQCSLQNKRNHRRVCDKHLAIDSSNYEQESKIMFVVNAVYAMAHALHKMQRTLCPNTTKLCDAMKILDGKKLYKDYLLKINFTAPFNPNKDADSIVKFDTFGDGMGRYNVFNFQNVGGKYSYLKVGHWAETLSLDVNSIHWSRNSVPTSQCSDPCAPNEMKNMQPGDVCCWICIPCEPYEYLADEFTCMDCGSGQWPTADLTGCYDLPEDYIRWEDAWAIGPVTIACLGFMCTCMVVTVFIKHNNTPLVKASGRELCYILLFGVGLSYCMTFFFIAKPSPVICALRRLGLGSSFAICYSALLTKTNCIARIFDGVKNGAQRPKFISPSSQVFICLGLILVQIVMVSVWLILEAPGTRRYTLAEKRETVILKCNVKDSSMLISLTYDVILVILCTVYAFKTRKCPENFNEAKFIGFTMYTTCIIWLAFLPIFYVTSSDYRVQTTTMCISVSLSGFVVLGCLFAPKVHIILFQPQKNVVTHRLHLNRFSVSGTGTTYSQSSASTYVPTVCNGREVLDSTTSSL

[10] = molecular target: T2, Metabotropic glutamate receptor 3; experiment: Agonist activity at wild type human recombinant mGlu3 receptor expressed in AV12 cells assessed as stimulation of Ca2+ mobilization after 1 hr by FLIPR assay; assay type: functional, cell-based
[11] = molecular target: Metabotropic glutamate receptor 3 (Homo sapiens, UniProt Q14832, D279E); experiment: Agonist activity at human recombinant mGlu3 receptor D279E mutant expressed in AV12 cells assessed as stimulation of Ca2+ mobilization after 1 hr by FLIPR assay; assay type: functional, cell-based
Sequence of Metabotropic glutamate receptor 3 (Homo sapiens, UniProt Q14832, D279E) (Q14832 23-879 D279E limits assumed): as the sequence (Q14832 23-879 Q306L limits assumed) above, with D257E, L284Q counted along it

[12] = molecular target: Metabotropic glutamate receptor 3 (Homo sapiens, UniProt Q14832, D279E/Q306L); experiment: Agonist activity at human recombinant mGlu3 receptor D279E and Q306L mutant expressed in AV12 cells assessed as stimulation of Ca2+ mobilization after 1 hr by FLIPR assay; assay type: functional, cell-based
Sequence of Metabotropic glutamate receptor 3 (Homo sapiens, UniProt Q14832, D279E/Q306L) (Q14832 23-879 D279E/Q306L limits assumed): as the sequence (Q14832 23-879 Q306L limits assumed) above, with D257E counted along it

[13] = molecular target: T1, Metabotropic glutamate receptor 2; experiment: Antagonist activity at human recombinant mGlu2 receptor expressed in AV12 cells assessed as inhibition of glutamate-stimulated Ca2+ mobilization after 1 hr by FLIPR assay; assay type: functional, cell-based
Outline: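 AV12 cells stably co-expressing rat EAAT1, Gα15 and human mGlu2 (Bmax 1.35 pmol/mg), plated 85K/well 24 h ahead in medium with 250 µM L-glutamine. Compounds were dissolved from 10 mM stocks in 0.1N NaOH and run as 10-point 3-fold series. Fluo-3 AM Ca2+ transients were read by FLIPR. Read-out was % inhibition of the EC90 glutamate response, with relative IC50 from a four-parameter logistic fit.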

[14] = molecular target: T1, Metabotropic glutamate receptor 2; experiment: Antagonist activity at human recombinant mGlu2 receptor expressed in AV12 cells assessed as reversal of DCG-4-inhibited, forskolin-stimulated cAMP production after 1 hr by fluorescence assay; assay type: functional, cell-based

T1 sequence (Q14416 whole entry): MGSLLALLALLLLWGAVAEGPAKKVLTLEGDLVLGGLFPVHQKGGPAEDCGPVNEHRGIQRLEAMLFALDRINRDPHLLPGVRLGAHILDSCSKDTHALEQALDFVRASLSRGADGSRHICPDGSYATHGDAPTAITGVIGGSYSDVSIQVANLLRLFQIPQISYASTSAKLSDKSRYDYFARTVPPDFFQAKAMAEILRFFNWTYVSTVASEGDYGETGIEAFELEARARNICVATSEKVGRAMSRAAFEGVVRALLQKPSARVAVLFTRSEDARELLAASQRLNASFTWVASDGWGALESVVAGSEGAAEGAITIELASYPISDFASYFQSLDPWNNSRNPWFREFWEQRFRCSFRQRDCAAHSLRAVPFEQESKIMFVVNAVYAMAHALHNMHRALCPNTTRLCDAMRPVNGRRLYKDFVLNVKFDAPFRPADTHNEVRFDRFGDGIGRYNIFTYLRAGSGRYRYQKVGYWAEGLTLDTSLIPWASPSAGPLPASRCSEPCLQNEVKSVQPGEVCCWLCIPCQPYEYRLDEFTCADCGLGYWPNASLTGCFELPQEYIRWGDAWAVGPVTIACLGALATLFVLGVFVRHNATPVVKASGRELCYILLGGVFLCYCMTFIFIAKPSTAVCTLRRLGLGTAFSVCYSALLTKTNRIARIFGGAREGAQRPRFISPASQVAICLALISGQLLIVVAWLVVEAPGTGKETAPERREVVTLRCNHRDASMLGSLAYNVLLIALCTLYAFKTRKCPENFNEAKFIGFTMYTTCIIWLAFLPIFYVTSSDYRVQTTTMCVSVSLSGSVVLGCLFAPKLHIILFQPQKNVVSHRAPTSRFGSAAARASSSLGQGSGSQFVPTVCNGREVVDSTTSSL

Compound	EC50 [1]	Ki [2]	EC50 [3]	IC50 [4]	IC50 [5]	Ki [6]	EC50 [7]	EC50 [8]	EC50 [9]	EC50 [10]	EC50 [11]	EC50 [12]	IC50 [13]	IC50 [14]
N[C@@]1(C(=O)O)C[C@@H](Sc2c[nH]nn2)[C@H]2[C@H](C(=O)O)[C@H]21	12.4 nM	142 nM	> 25000 nM	2380 nM	5510 nM	259 nM	235 nM	–	–	–	–	–	–	–
N[C@@H](CCC(=O)O)C(=O)O [GLUTAMIC ACID]	–	–	–	–	–	–	–	–	1480 nM	1000 nM	4180 nM	5120 nM	–	–
Nc1nnc(S[C@@H]2C[C@@](N)(C(=O)O)[C@@H]3[C@@H](C(=O)O)[C@@H]32)[nH]1	4.5 nM	67 nM	> 25000 nM	–	94.7 nM	58.3 nM	74 nM	13 nM	–	–	–	–	–	–
Cc1nnc(S[C@@H]2C[C@@](N)(C(=O)O)[C@@H]3[C@@H](C(=O)O)[C@@H]32)[nH]1	10.4 nM	121 nM	105 nM	–	–	62.4 nM	103 nM	39.5 nM	–	–	–	–	–	–
CC(C)c1nc(S[C@H]2C[C@@](N)(C(=O)O)[C@@H]3[C@@H](C(=O)O)[C@@H]32)n[nH]1	74 nM	339 nM	> 25000 nM	–	2350 nM	82.7 nM	77.9 nM	242 nM	–	–	–	–	–	–
N[C@@]1(C(=O)O)C[C@H](Sc2nnc[nH]2)[C@H]2[C@H](C(=O)O)[C@H]21	11.2 nM	60.4 nM	> 25000 nM	4260 nM	3100 nM	126 nM	227 nM	–	–	–	–	–	–	–
N[C@@]1(C(=O)O)C[C@H](Sc2n[nH]c(C(F)(F)F)n2)[C@H]2[C@H](C(=O)O)[C@H]21	–	–	> 25000 nM	–	624 nM	43.1 nM	30.5 nM	–	–	–	–	–	–	–
N[C@@]1(C(=O)O)C[C@H](Sc2c[nH]nn2)[C@H]2[C@H](C(=O)O)[C@H]21	5.2 nM	111 nM	> 25000 nM	–	2790 nM	65.1 nM	92.7 nM	19 nM	–	–	–	–	–	–

Next, values leading:

EC50 [1]	Ki [2]	EC50 [3]	IC50 [4]	IC50 [5]	Ki [6]	EC50 [7]	EC50 [8]	EC50 [9]	EC50 [10]	EC50 [11]	EC50 [12]	IC50 [13]	IC50 [14]	Compound
44.3 nM	171 nM	> 25000 nM	–	3590 nM	79 nM	96.6 nM	146 nM	–	–	–	–	–	–	Cc1nnc(S[C@H]2C[C@@](N)(C(=O)O)[C@@H]3[C@@H](C(=O)O)[C@@H]32)[nH]1
0.58 nM	13.4 nM	> 25000 nM	–	244 nM	57.5 nM	27.3 nM	6.3 nM	–	–	–	–	–	–	N[C@@]1(C(=O)O)C[C@H](Sc2nnc(C(F)F)[nH]2)[C@H]2[C@H](C(=O)O)[C@H]21
16.5 nM	266 nM	> 25000 nM	859 nM	> 12500 nM	157 nM	281 nM	87.8 nM	–	–	–	–	–	–	CC(C)c1nnc(S[C@@H]2C[C@@](N)(C(=O)O)[C@@H]3[C@@H](C(=O)O)[C@@H]32)[nH]1
–	1230 nM	> 5000 nM	–	6710 nM	272 nM	> 25000 nM	> 25000 nM	–	–	–	–	> 12500 nM	15300 nM	N[C@@]1(C(=O)O)C[C@H](Sc2ccccc2)[C@H]2[C@H](C(=O)O)[C@H]21
7 nM	71.7 nM	140 nM	–	–	107 nM	27.9 nM	34.4 nM	–	–	–	–	–	–	N[C@@]1(C(=O)O)CC[C@H]2[C@H](C(=O)O)[C@H]21
6.4 nM	27.8 nM	> 25000 nM	–	3870 nM	69 nM	112 nM	20.1 nM	–	–	–	–	–	–	Nc1nnc(S[C@H]2C[C@@](N)(C(=O)O)[C@@H]3[C@@H](C(=O)O)[C@@H]32)[nH]1
–	–	82 nM	528 nM	–	56.7 nM	79.5 nM	–	–	–	–	–	–	–	N[C@@]1(C(=O)O)C[C@@H](Sc2nnc(C(F)(F)F)[nH]2)[C@H]2[C@H](C(=O)O)[C@H]21
–	420 nM	> 25000 nM	1070 nM	7690 nM	138 nM	> 25000 nM	> 12500 nM	–	–	–	–	> 12500 nM	–	N[C@@]1(C(=O)O)C[C@@H](Sc2ccccc2)[C@H]2[C@H](C(=O)O)[C@H]21
11.8 nM	95.8 nM	> 25000 nM	459 nM	154 nM	63.2 nM	77.7 nM	53.6 nM	–	–	–	–	–	–	N[C@@]1(C(=O)O)C[C@@H](Sc2nnc(C(F)F)[nH]2)[C@H]2[C@H](C(=O)O)[C@H]21
